Tests used:
Format in all cases: biochemical
Human Cathepsin L = Human Cathepsin L (Homo sapiens, UniProt P07711); experiment: Human cathepsin L assay; settings: FRET Cathepsin L IC50, 10 pM human cathepsin L, 2 μM Z-FR-AMC, pH 5.5
How it was run: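 Human enzyme, 10 pM final, preincubated 30 min with test compound at ambient temperature in 20 mM sodium acetate, 1 mM EDTA, 0.005% Brij-35, 5 mM DTT, pH5.5. Started with 2 μM Z-FR-AMC (final). Fluorescence (355/460 excitation/emission) read at 2-min intervals over 30 min. IC50 from four-parameter curve fit.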

[1] = molecular target: rhinovirus HRV3C protease (Human rhinovirus 14, UniProt P03303); experiment: 3CLpro and HRV3C duplex SAMDI-MS assay, HRV3C readout
How it was run: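 Enzymes preincubated 30 min with test compound. Biotinylated cognate peptides added (10 µM each, final). Reaction ran 30 min, then formic acid quench and bicarbonate neutralisation. Captured on SAMDI chips for 1 h; product conversion AUCprod/(AUCInt Stnd + AUCprod).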

SARS-CoV-2 3CLpro = SARS-CoV-2 3CLpro (Severe acute respiratory syndrome coronavirus 2, UniProt P0DTD1); settings: duplex SAMDI-MS assay

Sequence of Human Cathepsin L (P07711 114-333): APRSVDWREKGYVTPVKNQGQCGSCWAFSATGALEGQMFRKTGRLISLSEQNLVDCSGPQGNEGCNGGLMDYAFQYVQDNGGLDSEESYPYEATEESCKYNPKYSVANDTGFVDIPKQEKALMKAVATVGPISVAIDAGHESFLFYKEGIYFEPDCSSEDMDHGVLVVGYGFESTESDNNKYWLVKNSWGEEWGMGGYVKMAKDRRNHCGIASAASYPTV
Sequence of rhinovirus HRV3C protease (P03303 1538-1719 limits assumed): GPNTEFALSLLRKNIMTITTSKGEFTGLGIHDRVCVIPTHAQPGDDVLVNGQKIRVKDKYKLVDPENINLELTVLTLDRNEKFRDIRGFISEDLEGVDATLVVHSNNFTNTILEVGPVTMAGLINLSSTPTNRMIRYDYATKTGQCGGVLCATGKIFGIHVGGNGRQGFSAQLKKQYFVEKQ

SMILES | IC50 (Human Cathepsin L) | IC50 [1] | inhibition of 3CLpro (in words) (SARS-CoV-2 3CLpro)
CC(C)(C)NC(=O)N[C@H](C(=O)N1C[C@H]2[C@@H]([C@H]1C(=O)NC(CC1CCC1)C(=O)C(N)=O)C2(C)C)C(C)(C)C (some centres unmarked) [Boceprevir] | 2.3 µM | > 100 µM | –
CCOC(=O)/C=C/[C@H](C[C@@H]1CCNC1=O)NC(=O)[C@@H](CC(=O)[C@@H](NC(=O)c1cc(C)on1)C(C)C)Cc1ccc(F)cc1 [Rupintrivir] | 4.4 µM | 0.00104 µM | no observed inhibition
